{"data": "Published values pooled from the literature", "target": "Beta-secretase 1 (BACE1, Homo sapiens, UniProt P56817)", "action": "inhibitor", "note": "Compare with care: the assays were run in different laboratories."}
{"Structure (SMILES)": "CC(C)=CCc1c(O)cc(O)c2c(=O)c(-c3ccc(O)cc3)coc12", "effect on": "enzyme activity", "IC50 [µM]": 27}
{"Structure (SMILES)": "CC[C@H](C[C@H](O)[C@@H](N)COc1ccc(-c2ccc(F)cc2)c(OCCCOC)c1)C(=O)N[C@H](C(=O)NCc1ccc(Cl)cc1)[C@@H](C)CC", "effect on": "enzyme activity", "pH": "pH 4.5", "IC50 [µM]": 1.1}
{"Structure (SMILES)": "CN(C)c1nc(N2CCCC2)nc2ccccc12", "effect on": "enzyme activity", "technique": "FRET", "pH": "pH 5", "IC50 [µM]": 500}
{"Structure (SMILES)": "C=C(C)[C@@H]1CCC(C)=C[C@H]1c1c(O)cc2occ(-c3ccc(O)cc3)c(=O)c2c1O (relative stereo)", "effect on": "enzyme activity", "IC50 [µM]": "> 200"}
{"Structure (SMILES)": "CC[C@H](C)[C@H](NC(=O)[C@@H](C[C@H](O)[C@@H](N)COc1ccc(-c2ccc(F)cc2)c(OCCCOC)c1)C(C)C)C(=O)NCc1ccc(Cl)cc1", "effect on": "enzyme activity", "pH": "pH 4.5", "IC50 [µM]": 0.81}
{"Structure (SMILES)": "CC1(c2ccccc2)COCC(N)=N1 (stereo not drawn)", "effect on": "enzyme activity", "technique": "FRET", "pH": "pH 5", "IC50 [µM]": 200}
{"Structure (SMILES)": "[H]/N=C1\\N[C@](C)(c2cccc(Nc3cnc(C4CC4)nc3)c2Cl)CC(=O)N1[C@H]1CCO[C@@H](C)C1", "effect on": "enzyme activity", "technique": "FRET", "IC50 [µM]": "> 10"}
{"Structure (SMILES)": "Cc1cc2cc(c1)C(=O)N[C@H]([C@H](O)CN(Cc1cccc(C(C)C)c1)C(=O)OC(C)(C)C)CCC/C=C/CCCC2=O", "effect on": "enzyme activity in cells", "IC50 [µM]": "> 10"}
{"Structure (SMILES)": "COc1ccc2c(c1)OC1Oc3cc(O)cc(O)c3C(=O)C21O (stereo not drawn)", "effect on": "enzyme activity", "IC50 [µM]": 139}
